From publication PMC8682764 (Nucleic Acids Research, 2021)
Where a SMILES comes first, the peptide text is derived from it. Bridges are numbered along the chain shown (N, C = ends). [ ]: non-standard residue; d: D form. The star is where a group is joined. d(αMeK) = C[C@@](N)(CCCCN)C(=O)O; dPhg = N[C@@H](C(=O)O)c1ccccc1; Isobutyryl = CC(C)C(=O)*; Abu = CC[C@H](N)C(=O)O

B1: LANA 779–1049: GFP-LANA fragment 779–1049 (protein)
chain: QEQELEEQEQELEEQEQELEEQEQELEEQEQELEEQEQELEEQEQELEEQEQELEEQEQELEEQEVEEQEQEVEEQEQEQEEQELEEVEEQEQEQEEQEEQELEEVEEQEEQELEEVEEQEEQELEEVEEQEQQELEEVEEQEQQGVEQQEQETVEEPIILHGSSSEDEMEVDYPVVSTHEQIASSPPGDNTPDDDPQPGPSREYRYVLRTSPPHRPGVRMRRVPVTHPKKPHPRYQQPPVPYRQIDDCPAKARPQHIFYRRFLGKDGRRD
modifications: left off: GFP, end not stated, kept

Columns and labels:
[1] = tested on: WDR5 WIN binding pocket / MLL1-WDR5 interaction; conditions: cited from earlier work
[2] = tested on: WDR5 in LANA/MLL1 complex; assay: Co-precipitation of ASH2L, RbBP5, WDR5 or MLL1-SET with MBP-LANAΔ33–888; type: binding; conditions: co-precipitation with MBP-LANAΔ33–888, immunoblot
[3] = tested on: WDR5 / MBP-LANAΔ33–888 interaction; assay: Co-precipitation of WDR5 with MBP-LANAΔ33–888; type: binding; conditions: co-precipitation with MBP-LANAΔ33–888, Coomassie blue detection
WDR5 = assay: Co-IP of GFP-LANA regions with Flag-WDR5; type: binding; conditions: co-IP after expression in 293T cells, anti-Flag
In short: (§1)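 Incubated overnight at 4°C with anti-Flag M2 (2 μg) agarose beads. Beads washed 3–6 times in lysis buffer and eluted in SDS buffer. Proteins resolved by SDS-PAGE and detected by western blot.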

MLL1 = assay: Co-IP of GFP-LANA regions with MLL1; type: binding; conditions: co-IP after expression in 293T cells, anti-Flag
In short: as §1

Molecule | MLL1-WDR5 interaction inhibition [1] | exclusion of WDR5 from LANA/MLL1 complex [2] | effect on WDR5-LANA interaction [3] | interaction with WDR5 (WDR5) | interaction with MLL1 (MLL1)
CC[C@@H]1NC(=O)[C@H](CCCN=C(N)N)NC(=O)[C@](C)(NC(=O)C(C)C)CCCCNC(=O)[C@@H](c2ccccc2)NC1=O [MM-401] (Isobutyryl-[d(αMeK)]R[Abu][dPhg]; lactam 1-C) | occupies the WDR5 WIN binding pocket and thereby inhibits MLL1-WDR5 interaction | excluded nearly all WDR5 from the LANA/MLL1 complex | blocked the interaction of WDR5 with LANA |  | 
B1 |  |  |  | interacted with LANA 779–1049 | did not
